pIC50, pKi: −log10 of the molar value. Where a name gives a salt, the structure may show the parent alone. Calls of active or inactive are those of the source. The rule behind the calls is not given here.

Data set [1] in a line: Inhibition of Aeromonas proteolytica aminopeptidase by Dixon plot analysis. Also noted: species or system Vibrio proteolyticus. Put shortly:
(§1)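 Compounds tested as racemates; IC50 obtained from Dixon plots, with substrate set at the Km of each enzyme.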

Data set [2] deals with T1, Leukotriene A-4 hydrolase (Homo sapiens, UniProt P09960).
T1 sequence (P09960 whole entry): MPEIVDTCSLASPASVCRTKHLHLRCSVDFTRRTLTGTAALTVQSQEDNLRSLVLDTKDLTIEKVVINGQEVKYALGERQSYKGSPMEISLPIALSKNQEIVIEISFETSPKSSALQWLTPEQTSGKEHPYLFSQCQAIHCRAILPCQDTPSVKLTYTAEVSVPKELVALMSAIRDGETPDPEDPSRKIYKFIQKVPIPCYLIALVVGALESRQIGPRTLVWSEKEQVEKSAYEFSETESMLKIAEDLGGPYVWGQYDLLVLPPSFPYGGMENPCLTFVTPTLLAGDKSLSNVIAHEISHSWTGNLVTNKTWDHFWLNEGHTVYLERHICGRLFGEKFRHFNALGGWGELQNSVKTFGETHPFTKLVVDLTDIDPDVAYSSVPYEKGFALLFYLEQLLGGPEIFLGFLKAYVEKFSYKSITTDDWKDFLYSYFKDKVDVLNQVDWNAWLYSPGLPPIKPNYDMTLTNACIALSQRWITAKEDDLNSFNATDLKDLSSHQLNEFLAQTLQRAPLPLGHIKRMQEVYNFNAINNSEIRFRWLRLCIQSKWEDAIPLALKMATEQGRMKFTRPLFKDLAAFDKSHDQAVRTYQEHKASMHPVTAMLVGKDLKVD
As to the kind of experiment: Inhibition of aminopeptidase activity of human leukotriene A4 hydrolase by Dixon plot analysis. The method, boiled down: as §1

The target of data set [3] is Aminopeptidase N (Homo sapiens, UniProt P15144). As to the kind of experiment: Inhibition of human aminopeptidase N by Dixon plot analysis.
Sequence of Aminopeptidase N (P15144 whole entry): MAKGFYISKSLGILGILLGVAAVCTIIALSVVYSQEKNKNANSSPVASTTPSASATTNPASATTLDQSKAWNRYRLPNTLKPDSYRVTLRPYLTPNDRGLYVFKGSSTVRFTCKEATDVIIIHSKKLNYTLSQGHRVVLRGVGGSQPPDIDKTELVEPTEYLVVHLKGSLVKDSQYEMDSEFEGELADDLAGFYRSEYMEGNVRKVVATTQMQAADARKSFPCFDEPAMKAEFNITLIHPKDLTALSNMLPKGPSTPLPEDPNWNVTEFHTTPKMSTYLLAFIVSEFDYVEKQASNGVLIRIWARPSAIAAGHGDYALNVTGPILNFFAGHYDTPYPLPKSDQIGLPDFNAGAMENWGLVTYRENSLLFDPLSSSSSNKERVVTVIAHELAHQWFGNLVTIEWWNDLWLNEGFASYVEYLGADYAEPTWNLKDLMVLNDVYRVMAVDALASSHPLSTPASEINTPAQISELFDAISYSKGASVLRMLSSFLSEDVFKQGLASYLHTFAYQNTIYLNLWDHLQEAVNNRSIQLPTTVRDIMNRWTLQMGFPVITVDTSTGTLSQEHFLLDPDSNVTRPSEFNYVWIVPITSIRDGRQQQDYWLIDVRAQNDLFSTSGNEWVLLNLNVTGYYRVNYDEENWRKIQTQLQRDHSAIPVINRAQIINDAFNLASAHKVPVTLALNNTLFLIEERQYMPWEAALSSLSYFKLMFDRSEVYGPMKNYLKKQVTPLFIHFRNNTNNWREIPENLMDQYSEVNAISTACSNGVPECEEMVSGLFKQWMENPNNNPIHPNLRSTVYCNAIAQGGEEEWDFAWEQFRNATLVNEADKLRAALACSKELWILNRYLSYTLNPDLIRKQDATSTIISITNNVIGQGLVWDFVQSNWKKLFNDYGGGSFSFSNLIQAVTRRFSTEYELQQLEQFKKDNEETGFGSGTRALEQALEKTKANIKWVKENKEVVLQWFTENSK
The target in data set [4] is T2, Cytosol aminopeptidase (Bos taurus, UniProt P00727).
T2 sequence (P00727 whole entry): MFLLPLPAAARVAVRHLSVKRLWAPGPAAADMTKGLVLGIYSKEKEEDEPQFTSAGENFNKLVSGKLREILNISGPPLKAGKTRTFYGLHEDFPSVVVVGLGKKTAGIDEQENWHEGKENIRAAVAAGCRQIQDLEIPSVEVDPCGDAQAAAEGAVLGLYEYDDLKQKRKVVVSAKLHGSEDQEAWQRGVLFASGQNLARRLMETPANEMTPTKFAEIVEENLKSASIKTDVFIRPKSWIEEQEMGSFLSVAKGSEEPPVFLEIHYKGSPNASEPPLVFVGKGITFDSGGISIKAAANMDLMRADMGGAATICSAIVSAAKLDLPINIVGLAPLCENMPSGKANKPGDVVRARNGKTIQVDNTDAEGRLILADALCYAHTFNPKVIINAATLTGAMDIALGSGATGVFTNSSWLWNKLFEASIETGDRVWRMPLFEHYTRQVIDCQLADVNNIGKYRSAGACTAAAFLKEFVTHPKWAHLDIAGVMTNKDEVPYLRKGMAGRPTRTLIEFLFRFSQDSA
In words: Inhibition of bovine lens cytosolic leucine aminopeptidase by Dixon plot analysis. Also noted: species or system Lens of camera-type eye. The method, boiled down:
as §1

Data set [5] has as its target T3, Aminopeptidase N (Sus scrofa) (UniProt P15145).
T3 sequence (whole entry): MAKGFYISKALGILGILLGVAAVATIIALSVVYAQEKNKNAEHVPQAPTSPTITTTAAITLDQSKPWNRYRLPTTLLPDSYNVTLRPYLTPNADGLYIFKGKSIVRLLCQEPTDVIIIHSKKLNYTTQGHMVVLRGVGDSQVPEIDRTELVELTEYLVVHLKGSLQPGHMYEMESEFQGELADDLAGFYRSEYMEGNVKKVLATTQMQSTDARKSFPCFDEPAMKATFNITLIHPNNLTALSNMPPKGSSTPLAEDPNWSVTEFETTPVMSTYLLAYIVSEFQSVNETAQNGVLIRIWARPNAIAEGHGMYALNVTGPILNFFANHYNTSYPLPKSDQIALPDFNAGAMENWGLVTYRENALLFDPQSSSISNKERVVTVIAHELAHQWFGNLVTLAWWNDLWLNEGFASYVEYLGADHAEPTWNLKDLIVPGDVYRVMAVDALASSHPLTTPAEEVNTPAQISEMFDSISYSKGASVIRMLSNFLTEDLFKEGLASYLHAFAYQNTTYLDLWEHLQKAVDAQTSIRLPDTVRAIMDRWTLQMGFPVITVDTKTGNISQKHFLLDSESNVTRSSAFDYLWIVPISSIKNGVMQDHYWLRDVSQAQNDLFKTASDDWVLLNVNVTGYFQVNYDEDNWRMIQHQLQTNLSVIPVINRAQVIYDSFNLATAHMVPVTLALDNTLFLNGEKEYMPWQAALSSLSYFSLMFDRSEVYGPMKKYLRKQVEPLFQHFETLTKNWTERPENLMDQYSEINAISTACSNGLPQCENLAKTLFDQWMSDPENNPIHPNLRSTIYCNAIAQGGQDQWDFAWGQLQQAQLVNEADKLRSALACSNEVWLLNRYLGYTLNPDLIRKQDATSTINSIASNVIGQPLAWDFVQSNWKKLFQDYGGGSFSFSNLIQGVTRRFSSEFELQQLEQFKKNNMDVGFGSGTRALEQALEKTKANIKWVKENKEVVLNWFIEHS
As to the kind of experiment: Inhibition of porcine kidney aminopeptidase N at 2 uM after 8 hrs. Put shortly:
(§2)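 Porcine kidney APN (3 milliunits, added to start the reaction) in 20 mM Tris-HCl pH 7.5 at 25 °C; substrate leucine-para-nitroanilide 0.2 mM; para-nitroaniline release followed at 405 nm for up to 10 h; inhibitor at 2 µM; velocities compared with a no-inhibitor control.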

Data set [6] deals with T3, Aminopeptidase N (Sus scrofa). In words: Inhibition of porcine kidney aminopeptidase N at 2 uM after 1 hr. Put shortly:
as §2

Data set [7] in a line: Chemical stability of the compound. In kind it is physicochemical.

As usually defined, the pIC50 is the negative decadic logarithm of the IC50, by convention in mol/L. A low value points to a large IC50. `CC(C)C[C@H](NC(=O)[C@@H](O)[C@H](N)Cc1ccccc1)C(=O)O` [UBENIMEX] had a negative logarithm of the IC50 (pIC50) in data set [1] of 8.80.

For the compound `NC1CCc2ccccc2C/C1=N/O` (configuration not stated), the negative logarithm of the IC50 (pIC50) was 4.82 in data set [1], less than 3.00 in data set [2], 3.96 in data set [3] and less than 3.00 in data set [4].

For `NC1CCCCCC1=O` (configuration not stated) [2-AMINOCYCLOHEPTANONE HYDROCHLORIDE], the negative logarithm of the IC50 (pIC50) in data set [1] is 3.46; in data set [3], 3.51; in data set [4], less than 4.00.

In the case of `NC1Cc2ccccc2CCC1=O` (configuration not stated), the negative-log IC50 (pIC50) in data set [1], in data set [2], in data set [3] and in data set [4] was less than 3.00 each time.

As for `NC1C(=O)Cc2ccccc21` (configuration not stated), the pIC50 was 3.82 in data set [1], less than 3.00 in data set [2] and less than 3.00 in data set [4].

A word on the inhibition: it is how much of the control response was suppressed. Consider `NC1Cc2ccccc2CC1=O` (configuration not stated), for which the inhibition entry in data set [5] is “inactive”. Further, the inhibition in data set [6] is 60%. In addition, the figures for the negative-log IC50 (pIC50) in data set [1] and in data set [2] were 3.89 and less than 3.00, respectively.

By pKi is commonly meant −log10 of the Ki, conventionally taken in molar units. Low values mean a high Ki, high ones a low Ki. As for `Cl.NC1CCc2ccccc2CC1=O` (configuration not stated), in data set [5], the inhibition amounted to 60%. Also, the negative logarithm of the IC50 (pIC50) in data set [1] is 3.05; in data set [2], less than 3.00; in data set [4], less than 3.00. Also, the pKi in data set [3] was 6.00. Further, the Stability result in data set [7] is on record as “Stable”.

Take `N[C@H]1CCc2ccccc2C[C@H]1O` (relative stereo): the negative-log IC50 (pIC50) in data set [1] and in data set [4] was less than 3.00 throughout.
